# Laboratory results as given in ChEMBL document CHEMBL1132142, “Extension of the polyanionic cosalane pharmacophore as a strategy for increasing anti-HIV potency” (J Med Chem, 1999).
# Tests used:
# [1] = system: CEM-SS; test: The compound was evaluated for cytotoxicity in CEM-SS cells; assay type: functional, Homo sapiens
# Method in brief: (§1)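 Uninfected cells (CEM-SS or MT-4, per line) were incubated with the drug in a microtiter XTT assay. Viability was expressed as percent of the uninfected drug-free control. CC50 is the concentration causing 50% cell death. Triplicates were run per plate on two sister plates, and the two plate values were averaged.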
# [2] = system: CEM-SS; test: The compound was evaluated for inhibition of cytopathic effect of HIV-1 RF in CEM-SS cells; assay type: functional, cell-based, Homo sapiens
# Method in brief: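 XTT-based microtiter cytoprotection assay measuring protection from HIV-1-induced cytopathic effect, read as percent of the uninfected drug-free control. EC50 is the concentration giving 50% protection in infected cultures. Results were confirmed by cell-free supernatant reverse transcriptase and p24 levels. Each plate was run in triplicate, and the EC50 values from two sister plates were averaged.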
# [3] = system: MT4; test: The compound was evaluated for cytotoxicity in MT-4 cells; assay type: functional, Homo sapiens; method in brief: as §1
# [4] = system: MT4; test: The compound was evaluated for inhibition of cytopathic effect of HIV-1 IIIB in MT-4 cells; assay type: functional, cell-based, Homo sapiens
# [5] = system: MT4; test: The compound was evaluated for inhibition of cytopathic effect of HIV-2ROD in MT-4 cells; assay type: functional, cell-based, Homo sapiens
# [6] = target: T-cell surface glycoprotein CD4 (Homo sapiens) (UniProt P01730); test: Compound was tested for binding of the mAb (leu3a) to the CD4 receptor at 0.13 uM
# Method in brief: (§2)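 The assay measured Leu3a monoclonal antibody binding to cell-surface CD4 at each listed concentration. Read-out was % positive cells and % inhibition relative to controls, including an isotype mAb.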
# [7] = target: T-cell surface glycoprotein CD4 (Homo sapiens) (UniProt P01730); test: Compound was tested for binding of the mAb (leu3a) to the CD4 receptor at 0.15 uM; method in brief: as §2
# [8] = target: T-cell surface glycoprotein CD4 (Homo sapiens) (UniProt P01730); test: Compound was tested for binding of the mAb (leu3a) to the CD4 receptor at 0.65 uM; method in brief: as §2
# [9] = target: T-cell surface glycoprotein CD4 (Homo sapiens) (UniProt P01730); test: Compound was tested for binding of the mAb (leu3a) to the CD4 receptor at 0.73 uM; method in brief: as §2
# [10] = target: T-cell surface glycoprotein CD4 (Homo sapiens) (UniProt P01730); test: Compound was tested for binding of the mAb (leu3a) to the CD4 receptor at 16 uM; method in brief: as §2
# [11] = target: T-cell surface glycoprotein CD4 (Homo sapiens) (UniProt P01730); test: Compound was tested for binding of the mAb (leu3a) to the CD4 receptor at 18 uM; method in brief: as §2
# [12] = target: T-cell surface glycoprotein CD4 (Homo sapiens) (UniProt P01730); test: Compound was tested for binding of the mAb (leu3a) to the CD4 receptor at 3.2 uM; method in brief: as §2
# [13] = target: T-cell surface glycoprotein CD4 (Homo sapiens) (UniProt P01730); test: Compound was tested for binding of the mAb (leu3a) to the CD4 receptor at 3.7 uM; method in brief: as §2
# [14] = target: T-cell surface glycoprotein CD4 (Homo sapiens) (UniProt P01730); test: Compound was tested for binding of the mAb (leu3a) to the CD4 receptor at 81 uM; method in brief: as §2
# [15] = target: T-cell surface glycoprotein CD4 (Homo sapiens) (UniProt P01730); test: Compound was tested for binding of the mAb (leu3a) to the CD4 receptor at 92 uM; method in brief: as §2
# [16] = target: C-X-C chemokine receptor type 4 (Homo sapiens) (UniProt P61073); test: Compound was tested for binding of the mAb (12G5) to the CXCR4 receptor at 18 uM
# [17] = target: C-X-C chemokine receptor type 4 (Homo sapiens) (UniProt P61073); test: Compound was tested for binding of the mAb (12G5) to the CXCR4 receptor at 92 uM
# [18] = target: C-X-C chemokine receptor type 4 (Homo sapiens) (UniProt P61073); test: Compound was tested for binding of the mAb (12G5) to the Chemokine receptor type 4at 3.2 uM
# [19] = target: C-X-C chemokine receptor type 4 (Homo sapiens) (UniProt P61073); test: Compound was tested for binding of the mAb (12G5) to the Chemokine receptor type 4 at 16 uM
# [20] = target: C-X-C chemokine receptor type 4 (Homo sapiens) (UniProt P61073); test: Compound was tested for binding of the mAb (12G5) to the Chemokine receptor type 4 at 18 uM
# [21] = target: C-X-C chemokine receptor type 4 (Homo sapiens) (UniProt P61073); test: Compound was tested for binding of the mAb (12G5) to the Chemokine receptor type 4 at 81 uM
# [22] = target: C-X-C chemokine receptor type 4 (Homo sapiens) (UniProt P61073); test: Compound was tested for binding of the mAb (12G5) to the Chemokine receptor type 4 at 3.7 uM
# [23] = target: C-X-C chemokine receptor type 4 (Homo sapiens) (UniProt P61073); test: Compound was tested for binding of the mAb (12G5) to the Chemokine receptor type 4 at 3.2 uM
# [24] = target: C-X-C chemokine receptor type 4 (Homo sapiens) (UniProt P61073); test: Compound was tested for binding of the mAb (12G5) to the Chemokine receptor type 4 at 0.15 uM
# [25] = target: C-X-C chemokine receptor type 4 (Homo sapiens) (UniProt P61073); test: Compound was tested for binding of the mAb (12G5) to the Chemokine receptor type 4 at 0.73 uM
# [26] = target: C-X-C chemokine receptor type 4 (Homo sapiens) (UniProt P61073); test: Compound was tested for binding of the mAb (12G5) to the Chemokine receptor type 4 at 0.65 uM
# [27] = target: C-X-C chemokine receptor type 4 (Homo sapiens) (UniProt P61073); test: Compound was tested for binding of the mAb (12G5) to the Chemokine receptor type 4 at 0.13 uM
# [28] = target: C-X-C chemokine receptor type 4 (Homo sapiens) (UniProt P61073); test: Compound was tested for binding of the mAb (12G5) to the CChemokine receptor type 4 at 0.73 uM
# [29] = system: CEM-SS; test: The compound was evaluated for uM; assay type: functional, cell-based, Homo sapiens
# Chain of C-X-C chemokine receptor type 4 (Homo sapiens) (P61073 whole entry, looked up): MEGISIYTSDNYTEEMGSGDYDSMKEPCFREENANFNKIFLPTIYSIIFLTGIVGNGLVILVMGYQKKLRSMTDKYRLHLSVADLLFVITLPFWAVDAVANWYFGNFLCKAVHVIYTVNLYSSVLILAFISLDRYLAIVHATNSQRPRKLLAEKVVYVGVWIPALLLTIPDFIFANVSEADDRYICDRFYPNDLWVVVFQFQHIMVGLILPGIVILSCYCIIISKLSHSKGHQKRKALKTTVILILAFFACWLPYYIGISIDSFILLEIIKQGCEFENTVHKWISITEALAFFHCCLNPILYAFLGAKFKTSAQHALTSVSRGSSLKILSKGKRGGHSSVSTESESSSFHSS
smiles,measurement,setting,value
CC(C)CCCC(C)[C@H]1CC[C@H]2[C@@H]3CCC4C[C@@H](CCC=C(c5cc(Cl)c(OCc6cccc(C(=O)O)c6)c(C(=O)O)c5)c5cc(Cl)c(OCc6cccc(C(=O)O)c6)c(C(=O)O)c5)CC[C@]4(C)[C@H]3CC[C@]12C (some centres undefined),Cytotoxicity,[1],>316 µM
same,EC50,"[2]; Homo sapiens, CEM-SS",5.7 µM
same,Cytotoxicity,[3],29 µM
same,EC50,"[4]; Homo sapiens, MT4",2.2 µM
same,EC50,"[5]; Homo sapiens, MT4",> 29 µM
CC(C)CCCC(C)[C@H]1CC[C@H]2[C@@H]3CCC4C[C@@H](CCC=C(c5cc(Cl)c(OCc6ccc(C(=O)O)cc6)c(C(=O)O)c5)c5cc(Cl)c(OCc6ccc(C(=O)O)cc6)c(C(=O)O)c5)CC[C@]4(C)[C@H]3CC[C@]12C (some centres undefined),Positive cells,[6],99.8%
same,inhibition,[6],0%
same,Positive cells,[7],99.9%
same,inhibition,[7],0%
same,Positive cells,[8],99.9%
same,inhibition,[8],0%
same,Positive cells,[9],99.1%
same,inhibition,[9],4%
same,Positive cells,[10],2.1%
same,inhibition,[10],100%
same,Positive cells,[11],1.2%
same,inhibition,[11],100%
same,Positive cells,[12],3.2%
same,inhibition,[12],99%
same,Positive cells,[13],7.8%
same,inhibition,[13],94%
same,Positive cells,[14],1.2%
same,inhibition,[14],100%
same,Positive cells,[15],1.4%
same,inhibition,[15],100%
same,inhibition,[16],0%
same,Positive cells,[17],99.8%
same,inhibition,[17],0%
same,inhibition,[18],0%
same,Positive cells,[19],99.9%
same,inhibition,[19],0%
same,Positive cells,[20],99.9%
same,Positive cells,[21],99.8%
same,inhibition,[21],0%
same,Positive cells,[22],99.4%
same,inhibition,[22],0%
same,Positive cells,[23],99.8%
same,inhibition,[24],0%
same,inhibition,[25],0%
same,Positive cells,[26],99.2%
same,inhibition,[26],0%
same,Positive cells,[27],99.1%
same,inhibition,[27],0%
same,Positive cells,[28],99.3%
CC(C)CCCC(C)[C@H]1CC[C@H]2[C@@H]3CCC4C[C@@H](CCC=C(c5cc(Cl)c(OCc6cccc([N+](=O)[O-])c6)c(C(=O)O)c5)c5cc(Cl)c(OCc6cccc([N+](=O)[O-])c6)c(C(=O)O)c5)CC[C@]4(C)[C@H]3CC[C@]12C (some centres undefined),Cytotoxicity,[1],16 µM
same,EC50,[29],Not Active
same,Cytotoxicity,[3],97 µM
same,EC50,[4]; mt4,> 125 µM
same,EC50,[5]; mt4,> 125 µM
CC(C)CCCC(C)[C@H]1CC[C@H]2[C@@H]3CCC4C[C@@H](CCC=C(c5cc(Cl)c(OCc6cccc(C(=O)[O-])c6)c(C(=O)[O-])c5)c5cc(Cl)c(OCc6cccc(C(=O)[O-])c6)c(C(=O)[O-])c5)CC[C@]4(C)[C@H]3CC[C@]12C.[Na+].[Na+].[Na+].[Na+] (some centres undefined),Cytotoxicity,[1],>316 µM
same,EC50,[2]; cem-ss,7.6 µM
same,Cytotoxicity,[3],35 µM
same,EC50,[4]; mt4,2.4 µM
same,EC50,[5]; mt4,> 35 µM
CC(C)CCCC(C)[C@H]1CC[C@H]2[C@@H]3CCC4C[C@@H](CCC=C(c5cc(Cl)c(OCc6cccc([N+](=O)[O-])c6)c(C(=O)[O-])c5)c5cc(Cl)c(OCc6cccc([N+](=O)[O-])c6)c(C(=O)[O-])c5)CC[C@]4(C)[C@H]3CC[C@]12C.[Na+].[Na+] (some centres undefined),Cytotoxicity,[1],>316 µM
same,EC50,"[2]; Homo sapiens, CEM-SS",21.5 µM
same,Cytotoxicity,[3],>125 µM
same,EC50,[4]; mt4,48 µM
same,EC50,[5]; mt4,29 µM
CC(C)CCCC(C)[C@H]1CC[C@H]2[C@@H]3CCC4C[C@@H](CCC=C(c5cc(Cl)c(OCc6ccc([N+](=O)[O-])cc6)c(C(=O)[O-])c5)c5cc(Cl)c(OCc6ccc([N+](=O)[O-])cc6)c(C(=O)[O-])c5)CC[C@]4(C)[C@H]3CC[C@]12C.[Na+].[Na+] (some centres undefined),Cytotoxicity,[1],>316 µM
same,EC50,"[2]; Homo sapiens, CEM-SS",78.2 µM
same,Cytotoxicity,[3],>125 µM
same,EC50,[4]; mt4,80 µM
same,EC50,[5]; mt4,33 µM
